Results gathered from unrelated publications.
Each line is one published result; the experiments were not run side by side.
Target: Phosphatidylinositol 4-kinase beta (PI4KB, Homo sapiens, UniProt Q9UBF8)

| SMILES | assay | setting | endpoint | value |
| --- | --- | --- | --- | --- |
| O=C(Nc1nccs1)C(c1cc(F)ccc1O)N1Cc2ccccc2C1=O (stereo not shown) | enzyme activity, inhibitor | 1 µM | inhibition | 9% |
| CS(=O)(=O)Nc1cccc(-c2csc(NC(=O)CSc3nc4nccnc4c(=O)n3CCc3ccccc3)n2)c1 | enzyme activity, inhibitor | 10 µM | inhibition | 17% |
| Nc1ncnc2occ(-c3ccc(NC(=O)Nc4cc(C(F)(F)F)ccc4F)cc3)c12 | enzyme activity, inhibitor | 20 µM | remaining activity | 5.9% |
| c1ccc(CNc2nc(N3CCOc4ccccc43)nc3c2CCCC3)cc1 | target engagement in cells, inhibitor, chemoproteomics | 20 mM | inhibition | -16.5% |
| O=C(CSc1nc2nccnc2c(=O)n1CCc1ccccc1)Nc1ccccc1 | enzyme activity, inhibitor | 10 µM | inhibition | < 20% |
| CCCCNc1ncc2c(-c3ccc(F)cc3)nn(C[C@H]3CC[C@H](N)CC3)c2n1 | target engagement in cells, inhibitor, chemoproteomics | 20 mM | inhibition | 29.3% |
| O=C(Nc1cnc(Oc2ccc(F)cc2)nc1)N1CCc2ncccc2[C@@H]1c1ccc(F)cc1 | cell-free assay, competition with immobilised ligand | 1 µM | remaining binding | 89% |
| CC1CCCN1c1nccc(-c2cnn3ncccc23)n1 (stereo not shown) | binding | 1 µM | remaining binding | 100% |
| CN(C)CC#Cc1ccc(OCCCc2sc(N3CCc4cccc(C(=O)Nc5nc6ccccc6s5)c4C3)nc2C(=O)O)c(F)c1 | cell-free assay, competition with immobilised ligand | 1 µM | remaining binding | 100% |
| Cc1ccc(C(=O)Nc2ccc(CN3CCN(C)CC3)c(C(F)(F)F)c2)cc1C#Cc1cnc2cccnn12 | enzyme activity, inhibitor | 23.5 nM | remaining activity | 89% |
